Here are results for one molecule from ChEMBL document CHEMBL4825680, “Structure-based discovery of potent and selective small-molecule inhibitors targeting signal transducer and activator of transcription 3 (STAT3)” (Eur J Med Chem, 2021).

The source made the active and inactive calls. The calls are words filed in the database; no cut-off is given here.

A short description of data set [1]: Metabolic stability in human liver microsomes assessed as clearance at 0.1 uM preincubated for 10 mins followed by NADPH addition and measured upto 60 mins by LC-MS/MS analysis. To be noted: 1 h, time <=70 min. The format is ADME, Microsome. In outline: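 Microsomes at 0.33 mg/mL in 0.1 M Tris pH 7.4 with 5 mM MgCl2; compound final 0.1 μM (0.01% DMSO, 0.005% BSA). Preincubated 10 min at 37 °C, then started with 1 mM NADPH. Sampled at 0, 7, 17, 30 and 60 min and quenched with cold methanol. Centrifuged, then analysed by LC-MS/MS.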

The target in data set [2] is T1, Signal transducer and activator of transcription 3 (Homo sapiens, UniProt P40763). Put plainly: Inhibition of STAT3 phosphorylation at Tyr705 residue in human […] cells after 3 hrs by Western blotting analysis. To be noted: MDA-MB-468, dose 0.3-3 µM. The format is cell-based.
Data set [3] addresses T2, Signal transducer and activator of transcription 5A (Homo sapiens) (UniProt P42229).
T2 sequence (whole entry): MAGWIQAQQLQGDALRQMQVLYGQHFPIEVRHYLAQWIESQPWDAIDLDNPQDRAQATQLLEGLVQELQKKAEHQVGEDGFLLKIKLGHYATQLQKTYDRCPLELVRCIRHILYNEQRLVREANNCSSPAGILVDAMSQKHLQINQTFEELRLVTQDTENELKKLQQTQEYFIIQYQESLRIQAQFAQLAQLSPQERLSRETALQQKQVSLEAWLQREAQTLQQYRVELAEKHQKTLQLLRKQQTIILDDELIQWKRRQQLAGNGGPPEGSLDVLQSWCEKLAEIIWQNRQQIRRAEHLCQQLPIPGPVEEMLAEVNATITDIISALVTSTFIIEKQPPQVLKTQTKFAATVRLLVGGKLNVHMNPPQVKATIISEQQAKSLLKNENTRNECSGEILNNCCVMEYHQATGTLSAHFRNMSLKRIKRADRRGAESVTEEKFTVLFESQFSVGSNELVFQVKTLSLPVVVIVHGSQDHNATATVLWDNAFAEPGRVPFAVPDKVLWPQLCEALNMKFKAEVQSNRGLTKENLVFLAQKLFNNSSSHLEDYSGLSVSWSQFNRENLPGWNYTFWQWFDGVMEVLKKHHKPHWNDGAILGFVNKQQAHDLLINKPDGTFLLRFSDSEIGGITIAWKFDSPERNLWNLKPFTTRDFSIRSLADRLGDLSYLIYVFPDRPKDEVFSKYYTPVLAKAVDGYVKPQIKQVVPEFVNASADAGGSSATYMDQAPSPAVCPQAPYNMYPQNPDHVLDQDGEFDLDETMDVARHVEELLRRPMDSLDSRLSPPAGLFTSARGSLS
Put plainly: Inhibition of STAT5 phosphorylation at Y694 residue in human MDA-MB-231 cells at 0.3 to 3 uM after 3 hrs by Western blotting analysis. Type of data set: cell-based. The note with it: dose 0.3-3 µM.

The target in data set [4] is T1, Signal transducer and activator of transcription 3. Put plainly: Inhibition of STAT3 DNA binding in human MDA-MB-468 cells at 0.3 to 1 uM after 3 hrs by EMSA analysis. The format is cell-based. The note with it: dose 0.3-1 µM. The procedure, abridged: (§1)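 Cells exposed to vehicle or compound for 3 h. Nuclear extracts prepared and BCA-quantified. Nuclear protein (8–10 µg) incubated with biotinylated STAT3 or STAT5 probe, resolved on 6% native polyacrylamide gel, transferred to nylon membrane and detected with a gel-shift kit.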
For orientation: A gel shift assay detects complexes by their altered migration in electrophoresis.

Data set [5] has as its target T2, Signal transducer and activator of transcription 5A (Homo sapiens). Put plainly: Inhibition of STAT5 DNA binding in human MDA-MB-468 cells at 3 uM after 3 hrs by EMSA analysis. Type of data set: cell-based. The procedure, abridged:
as §1

Data set [6] concerns the target T1, Signal transducer and activator of transcription 3. In words: Inhibition of STAT3 dependent transcriptional activity (unknown origin) expressed in HEK293T cells at 1 to 3 uM after 24 hrs by Dual-luciferase reporter gene assay. Type of data set: cell-based. To be noted: dose 1-3 µM. In outline:
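HEK-293T cells (2.5×10^4/well) co-transfected with pGL3-STAT3 (seven STAT3 binding-site copies; 50 ng), STAT3C (50 ng) and TK-Renilla (40 ng). After 24 h, treated with vehicle or compound for 24 h. Dual firefly/Renilla luciferase read on a luminometer.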
Background: In a reporter assay the amount or activity of a reporter protein is the signal.

In the next data set the test system is MDA231-LM2-4175. In words: Inhibition of colony formation in human MDA231-LM2-4175 cells at 0.3 uM after 10 to 15 days by crystal violet staining based assay. The format is functional, cell-based. The note with it: time 10-15 day. In outline: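 Cells seeded at 0.5×10^3–1×10^3 per well; compound added the next day. Medium and compound renewed every 2–3 days. After about 10–15 days, colonies fixed with 4% paraformaldehyde, stained with crystal violet, scanned and quantified by image analysis. Triplicate.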

Data set [7] relates to MDA-MB-231. Put plainly: Induction of apoptosis in human MDA-MB-231 cells assessed as necrotic cells at 1 uM after 48 hrs by Annexin-V-FITC/propidium iodide staining based flow cytometric analysis (Rvb =0.543%). The format is functional.
The test system of data set [8] is MDA-MB-231. Put plainly: Induction of apoptosis in human MDA-MB-231 cells assessed as late apoptotic cells at 3 uM after 48 hrs by Annexin-V-FITC/propidium iodide staining based flow cytometric analysis (Rvb =3.05%). The format is functional.
The test system of data set [9] is MDA-MB-468. In words: Induction of apoptosis in human MDA-MB-468 cells assessed as early apoptotic cells at 1 uM after 48 hrs by Annexin-V-FITC/propidium iodide staining based flow cytometric analysis (reference value: 2.66%). Type of data set: functional.
The test system of data set [10] is MDA-MB-468. In words: Induction of apoptosis in human MDA-MB-468 cells assessed as necrotic cells at 3 uM after 48 hrs by Annexin-V-FITC/propidium iodide staining based flow cytometric analysis (reference value: 0.240%). Type of data set: functional. A general note: In flow cytometry, cells or beads pass a laser one at a time.
For another data set, the system named is HCC70. In words: Inhibition of cell invasion in human HCC70 cells incubated for 12 hrs by crystal violet staining based transwell assay. The format is functional. The note with it: dose 1-3 µM. In outline: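 Cells seeded at 1.5×10^4–3×10^4 per well in the upper chamber of 8.0 µm pore Transwell inserts and treated with graded compound for 12 h. Non-invading cells removed with cotton. Invaded cells fixed in 4% paraformaldehyde, stained with crystal violet, photographed and counted. Triplicate.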

A short description of data set [11]: Toxicity in mouse xenografted with human MDA-MB-231-4175 cells assessed as morphological change in lung at 5 to 15 mg/kg, […] once daily for 20 days by HE staining based assay. Type of data set: organism-based. The note with it: in vivo, iv, 480 h, dose 5-15 mg/kg, time 20 day. The procedure, abridged: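 Female NOD-SCID mice aged 4–5 weeks, given 2×10^6–3×10^6 MDA-MB-231-4175 cells subcutaneously in the flank. At about 100 mm³ tumour volume, randomised n=6/group: vehicle (PBS with 15% Cremophor EL), 5 or 15 mg/kg intraperitoneally daily. Killed at day 20; heart, liver, spleen, lung and kidney collected for morphological examination.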

The nature of data set [12]: Toxicity in NOD/SCID mouse xenografted with patient-derived breast cancer cells assessed as morphological change in liver at 5 to 15 mg/kg, […] once daily for 20 days by HE staining based assay. The format is organism-based. To be noted: in vivo, iv, dose 5-15 mg/kg, time 20 day. In outline:
(§2)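 Female NOD-SCID mice implanted subcutaneously in the flank with about 2 mm³ TNBC PDX fragments. At about 100 mm³ tumour volume, randomised n=6/group: vehicle (PBS with 15% Cremophor EL), 5 or 15 mg/kg intraperitoneally daily. Killed at day 20; heart, liver, spleen, lung and kidney collected for morphological examination.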

The nature of data set [13]: Toxicity in NOD/SCID mouse xenografted with patient-derived breast cancer cells assessed as morphological change in lung at 5 to 15 mg/kg, […] once daily for 20 days by HE staining based assay. To be noted: in vivo, iv, dose 5-15 mg/kg, time 20 day. The format is organism-based. In outline: as §2

T1 sequence (P40763 whole entry): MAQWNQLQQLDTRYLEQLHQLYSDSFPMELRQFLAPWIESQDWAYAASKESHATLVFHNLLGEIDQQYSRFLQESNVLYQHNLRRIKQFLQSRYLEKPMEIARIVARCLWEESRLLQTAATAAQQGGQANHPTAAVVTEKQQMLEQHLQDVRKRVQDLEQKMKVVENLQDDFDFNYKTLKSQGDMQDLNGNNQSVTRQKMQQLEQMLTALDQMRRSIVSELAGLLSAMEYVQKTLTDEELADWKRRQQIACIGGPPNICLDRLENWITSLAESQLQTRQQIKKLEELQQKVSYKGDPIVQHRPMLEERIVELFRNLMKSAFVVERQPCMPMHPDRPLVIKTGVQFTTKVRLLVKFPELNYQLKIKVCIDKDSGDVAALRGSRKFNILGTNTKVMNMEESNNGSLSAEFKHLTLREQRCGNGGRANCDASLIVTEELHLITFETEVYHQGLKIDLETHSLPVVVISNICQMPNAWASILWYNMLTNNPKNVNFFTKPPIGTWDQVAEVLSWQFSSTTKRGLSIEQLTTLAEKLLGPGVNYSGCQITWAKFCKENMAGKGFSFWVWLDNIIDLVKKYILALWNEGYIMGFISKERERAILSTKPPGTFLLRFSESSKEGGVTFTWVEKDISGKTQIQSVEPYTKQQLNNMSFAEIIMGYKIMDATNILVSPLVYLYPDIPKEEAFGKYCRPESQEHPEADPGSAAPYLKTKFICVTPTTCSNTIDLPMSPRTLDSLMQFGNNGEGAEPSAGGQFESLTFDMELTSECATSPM

Consider `O=C(Cc1c(-c2ccccc2)nc2ccccn12)Nc1ccc2c(c1)S(=O)(=O)C=C2`, for which the CLH in [1] was 87 mL/min/g. Further, the inhibition entry (in [2]; in the data set with HCC70) was “Dose-Dependent Effect” throughout. Moreover, the inhibition entry in data set [3] and in [5] was “inactive” throughout. Moreover, the inhibition entry (in data set [4]; in data set [6]; in the data set on MDA231-LM2-4175) was “Active” each time. Moreover, the Activity is on record as 1.57% in the data set on MDA-MB-231 [7]; 11.5% in the data set on MDA-MB-231 [8]; 24% with MDA-MB-468 [9]; 1.33% in the data set with MDA-MB-468 [10]; “Non-Toxic” in data set [11]; “Non-Toxic” in data set [12]. In [13], the Activity entry is listed as “Non-Toxic”.
